HSF1 activator = HSF-1 activators, primary screen, NIH3T3-HGL cells, MG132 stress, luminescence, single point; actives 1.7% (n = 300,000); activation, % at 9 µM; NIH3T3-HGL HSF-1 luciferase reporter, 8 h; 100% = twice DMSO control signal; AID 504408, 2011;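 active = mean replicate activation of at least 50% with a set share of replicates each reaching 50%; inconclusive = only one of those two conditions met; inactive = mean below 50% and too few replicates reaching it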;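 also: 0% = median of the neutral control wells and 100% = twice that signal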
N-glyco inh = increase of ERlucT glycosylation luciferase signal, primary screen, N-linked glycosylation inhibitor project, D54 ERlucT cells, luminescence, set 2; reporter increase, % at 12.5 µM; actives 0.23% (n = 360,000); D54 ERlucT glycosylation luciferase reporter, 24 h; percent of 100 nM tunicamycin response; AID 588692, 2011;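 active = mean luciferase reporter signal, scaled so untreated is 0 and the glycosylation-blocking control 100, at or above a set limit in every replicate; inconclusive = mean reaches the limit but not every replicate does; inactive = mean below the limit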;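 also: luciferase carries N-glycosylation sites so blocking glycosylation raises the light; 0% = median of neutral control wells and 100% = median of 100 nM tunicamycin wells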
CaV13 ICDI inh = Disruptors of the CACNA1D IQ motif to Ca2+-dependent inactivation inhibitor domain association, primary screening, Förster resonance energy transfer in intact living … | HEK cells, CFP/YFP FRET ICDI-IQ, plate reader, 10 min; percent FRET-ratio fall versus neutral wells | inhibition, % at 12.3 µM | actives 0.098% (n = 340,000) | AID 743397;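 active = mean replicate inhibition of at least 30% and at least 1% of replicates passing that level; inconclusive = only one of the two criteria is met; inactive = neither criterion is met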;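 also: 0% = median of the neutral control wells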
T cruzi inh = inhibitors of intracellular T. cruzi growth, primary screen, luminescence, NIH3T3 host cells | actives 1.4% (n = 300,000) | AID 1885, 2009 | inhibition, % (no concentration beside the values) | T. cruzi beta-gal in NIH3T3, 90 h;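 active = mean inhibition across valid replicates above about 55%, limit read from the data; inconclusive = mean below that limit but half or more replicates reach it; inactive = mean below it, under half of replicates reach it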;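 also: signal also drops with host cell toxicity which is not excluded here; 0% = plate median of DMSO wells and 100% = zero luminescence signal; higher percent means less beta-gal luminescence so fewer parasites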
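Incubation – ≥90 h infection period, 3 h prior cell attachment · System – NIH/3T3 fibroblasts plus reporter T. cruzi · Doses – compound pinned at 50 nL/well, DMSO · Read-out basis – percent inhibition of parasite-derived β-gal signal · Signal – luminescent β-galactosidase signal after 60 min lysis · Also added – 5000 T. cruzi trypomastigotes/well · Medium – Low-serum DMEM with 2% FBS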
PfHsp90 set2 = growth inhibition of PfHsp90-expressing yeast, primary screen, antimalarial PfHsp90 inhibitor project, S. cerevisiae, BacTiter-Glo luminescence, single point, set 2; actives 0.32% (n = 310,000); inhibition, % at 9.4 µM; AID 504621, 2011; BacTiter-Glo ATP, 48 h; yeast lacking PDR1 and PDR3 efflux regulators;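 active = every replicate shows inhibition above about 80%, whatever the replicate mean, limit read from the data; inconclusive = mean inhibition reaches the set limit but some replicate falls short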;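 also: 0% = DMSO neutral controls and 100% = 20 µM radicicol positive controls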
PvdQ inh = P. aeruginosa PvdQ acylase inhibitors, primary screen, biochemical, fluorescence, plate reader and imaging, single point | PvdQ acylase [Pseudomonas aeruginosa LESB58] | purified PvdQ acylase | inhibition, % at 10 µM | actives 0.063% (n = 340,000); in the data active = inhibition above about 30%, passing the limit was not always enough; inconclusive = no clear call, values can overlap the other calls;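 also: 0% = vehicle neutral wells and 100% = reference inhibitor wells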
* = called active by the depositor; ? = inconclusive; · = no result given. Sampled rows, rich in hits. Any-hit rate of the full collection: about 3%.

SMILES	HSF1 activator	N-glyco inh	CaV13 ICDI inh	T cruzi inh	PfHsp90 set2	PvdQ inh
C[C@H](CO)N1C[C@H](C)[C@@H](CN(C)S(=O)(=O)c2ccc3c(c2)OCCCO3)OCc2cn(nn2)CCCC1=O	·	2	-4	·	·	·
Cc1cc(C)n(CC(O)COc2ccc(Cl)cc2Cl)n1 (centres undefined)	64*	1	-7	-1	-27	-9
O=C(CSc1ccccc1)Nc1ccc(N2CCN(c3ccccc3)CC2)c(F)c1	55*	2	-5	-9	-13	-8
COC1CCN(Cc2c(C(=O)N3CCN(C4CCCCC4)CC3)nc3ccccn23)CC1	-4	-1	·	59*	26	-16
COc1cccc(NC(=O)C2(C)CCN2C(=O)C2CCCCC2)c1 (centres undefined)	·	1	-6	·	·	·
COC(=O)C1=C(C)N(Cc2ccccc2C(F)(F)F)C(=NCc2ccc(OC)cc2)NC1c1cccc(Cl)c1 (centres undefined)	·	·	-3	·	·	·
CCOc1ccc(C)cc1S(=O)(=O)n1ccnc1	5	0	-7	-20	4	-12
CC(CC(=O)Nc1ccc2c(c1)c(=O)n(C)n2-c1ccc2ccccc2c1)C(F)(F)F (centres undefined)	·	19	-5	·	·	·
O=S1(=O)CCOC[C@H](c2ccccc2)N1Cc1cccc(Cl)c1	6	-3	-5	-3	-4	43*
Cc1cc(NC(=O)c2cccc([N+](=O)[O-])c2)no1	9	0	-4	-2	-8	28
Cc1cc(NC(=O)c2cc([N+](=O)[O-])cc([N+](=O)[O-])c2)no1	4	2	-6	55*	·	·
Cc1[nH]c2c(C)cccc2c1CCNC(=O)c1ccc2c(c1[N+](=O)[O-])C(=O)c1ccccc1C2=O	53*	1	-4	21	-11	-9
CCCC(C)C(=O)Nc1ncc(S(=O)(=O)c2ccc([N+](=O)[O-])cc2)s1 (centres undefined)	14	-7	-7	63*	-7	-6
CC(c1ccccc1)C(OC(=O)c1cccc([N+](=O)[O-])c1C(=O)O)c1ccccc1 (centres undefined)	·	3	-11	·	24	-7
c1ccc(-c2csc(Nc3nc(N4CCOCC4)nc(N4CCOCC4)n3)n2)cc1	-36	-2	·	61*	-1	-16
CN(C(=S)NC(=O)c1ccccc1Br)C1CCCCC1	-15	2	-8	-21	·	13
O=S(=O)(Cc1ccccc1)NCC1CCCN(Cc2ccc(F)c(F)c2)C1 (centres undefined)	6	-5	-4	61*	34	-8
COc1ccc(-n2cc(CNCCc3cscn3)c(-c3ccccc3Cl)n2)cc1	59*	·	-6	-10	·	·
C[C@H]1CN([C@@H](C)CO)C(=O)CCCn2cc(nn2)CO[C@@H]1CN(C)C(=O)c1ccc2ccn(C)c2c1	·	·	-6	·	·	·
O=C(NCC(=O)N(c1ccccc1)C(C(=O)NC1CCCC1)c1ccncc1)c1ccco1 (centres undefined)	-14	2	·	-7	-22	7
O=C(CCc1c[nH]c2ccccc12)NCCc1ccccc1	30	-1	-3	3	-10	-3
Cn1c(N)c(C(=O)CCc2ccccc2)c(=O)n(C)c1=O	·	·	-15	·	·	·
O=C(CNC(=S)N(Cc1ccccc1)Cc1cccnc1)NC1CCCCC1	14	-1	-16	64*	-15	-13
CCc1c(-c2ccc(F)cc2F)ncn1CCc1ccccc1OC	·	·	-8	·	·	·
COc1cc(OC)cc(C(=O)NCC2CCN(C(=O)C(=O)c3cc4ccccc4o3)CC2)c1	·	·	-9	·	·	·
SMILES	HSF1 activator	N-glyco inh	CaV13 ICDI inh	T cruzi inh	PfHsp90 set2	PvdQ inh
Cc1ncc(CN2CCN(Cc3ccc(F)cc3)C(CCO)C2)s1 (centres undefined)	-1	0	-2	-5	3	39*
C[C@H](CO)N1C[C@H](C)[C@H](CN(C)C(=O)Nc2ccc(F)cc2)Oc2ncc(Br)cc2C1=O	·	·	-6	·	·	·
CCC(CC)C(=O)N(C)c1c(C)nc2c(OCc3cccc(OC)c3)cccn12	·	-1	-5	·	·	·
COc1ccccc1NC(=O)C(C)OC(=O)/C=C/c1ccc2ccccc2n1 (centres undefined)	63*	2	-14	-21	5	-6
Nc1cccc([N+](=O)[O-])c1	37	1	-2	-10	-3	-5
CC1(C(=O)NCc2ccccc2)CSCC(=O)N1Cc1cccc(F)c1 (centres undefined)	·	·	-10	·	·	·
CC(NC(=O)CCCN1C(=O)c2ccccc2C1=O)c1ccc2c(c1)CCCC2 (centres undefined)	203*	-2	·	12	-30	-8
Cn1c(CNc2cccc(Cl)c2)nnc1SCC#N	73*	2	-5	-1	-29	-11
N#Cc1cnn(-c2ccc([N+](=O)[O-])cc2[N+](=O)[O-])c1N	·	1	-7	·	·	·
O=C(Nc1nc(-c2ccccn2)cs1)c1ccco1	17	-6	-10	38	-10	-2
CC(=O)N1N=C(c2ccc(Cl)cc2)OC1c1ccc(C(C)C)cc1 (centres undefined)	-4	·	-3	-9	-37	-8
CCOC(=O)N1CCN(S(=O)(=O)c2ccc(C(=O)N(CCN(C)C)c3nc4ccc(Cl)cc4s3)cc2)CC1	1	-1	-3	76*	3	7
Cc1ccc(NC(=O)CCC(=O)NN=Cc2ccc(C)o2)c(C)c1	·	1	-5	·	·	·
O=C(NCCCN1CCCC1=O)c1ccc([N+](=O)[O-])s1	-8	4	-5	60*	·	-13
COc1cccc(/C=N/NC(=O)c2c(C)nc3ccc(Br)cn23)c1O	-8	-13	·	69*	7	-3
COc1ccc(-c2nc(C#N)c(NCc3cccnc3)o2)cc1OC	3	9	-8	64*	29	-13
CCOC(=O)C(C(=O)OCC)C(Nc1cccc(Br)c1)c1ccccc1 (centres undefined)	203*	19	-5	-44	32	-12
Oc1ccccc1C1NN=C(c2ccccc2)S1 (centres undefined)	81*	-16	-21	-18	8	-4
Cc1cccn2cc(COc3cccc([N+](=O)[O-])c3)nc12	24	-1	-4	-14	0	-8
O=[N+]([O-])c1cccc(SSc2cccc([N+](=O)[O-])c2)c1	·	0	-2	·	110*	-3
COc1ccc([N+](=O)[O-])c(S(=O)(=O)c2ccc(Cl)cc2)n1	9	-13	-19	1	109*	-17
Cc1c(Cl)ccc2c(C(=O)Nc3cc(C(C)(C)C)on3)cc(-c3ccccn3)nc12	-4	?	-5	61*	6	-13
C[C@@]12C(=O)Nc3cc(Cl)ccc3C(=O)N1[C@H]1c3cc(Br)ccc3OC[C@@H]1[C@@H]2c1ccccc1	·	23	-5	·	-21	-4
Cc1ccc(S(=O)(=O)NC2c3cccc4cccc(c34)C2Sc2ncccn2)cc1 (centres undefined)	3	1	-5	38	-7	-6

Assay outcomes (PubChem)
